Screening results as filed in PubChem.
PAFAH1B3 FP inh = PAFAH1B3 enzyme inhibitors, primary screen, biochemical, fluorescence polarization, human. Platelet-activating factor acetylhydrolase IB subunit alpha1 (Homo sapiens), Q15102. recombinant PAFAH1B3, FP-rhodamine probe. inhibition, % at 3.39 µM. 340,000 compounds, 0.28% hits. AID 492972, 2010;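 active means inhibition above the screen-wide average of all tested compounds plus 3 SD, cut at about 25% in these data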;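 further: 0% = enzyme with DMSO only and 100% = wells lacking PAFAH1B3 protein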
PAFAH2 FP inh = PAFAH2 enzyme inhibitors, primary screen, biochemical, fluorescence polarization, human. recombinant PAFAH2, FP-rhodamine activity probe. inhibition, % at 3.39 µM. 340,000 compounds, 0.99% hits. AID 492956, 2010;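 active means inhibition above the mean over all tested compounds plus 3 SD, cut at about 30% in these data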;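 further: inhibitors block probe labeling of enzyme so polarization drops; 0% = enzyme with DMSO and 100% = wells lacking PAFAH2 protein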
pPAFAH inh = pPAFAH enzyme inhibitors, primary screen, biochemical, fluorescence polarization, human; AID 463082, 2010; recombinant pPAFAH, FP-rhodamine probe fluorescence polarization; inhibition, % at 3.39 µM; Platelet-activating factor acetylhydrolase (Homo sapiens), Q13093; 330,000 compounds, 1.5% hits;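 active means inhibition above the mean inhibition across the screen plus 3 SD, cut at about 25% in these data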;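 further: inhibitors block binding of the rhodamine activity-based probe so polarization drops; 0% = enzyme with DMSO and 100% = wells lacking pPAFAH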
Apaf-1 inh = inhibitors of human Apaf-1 apoptosome, primary screen, biochemical, DEVD-Rh110 fluorescence, uHTS; reconstituted apoptosome caspase-3 activity; inhibition, % at 20 µM; 330,000 compounds, 0.71% hits; Apoptotic protease-activating factor 1 (Homo sapiens), O14727; active means inhibition of at least 40% at 20 µM;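 further: plate controls were DMSO wells for no effect and DEVD-CHO caspase inhibitor wells for full effect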
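Medium: Hepes buffer, pH 7.5 / System: biochemical Apaf-1 apoptosome reconstitution / Measured by: Rh110 fluorescence, excitation 480 nm, emission 540 nm / Times: compound with Apaf-1, dATP, procaspase-3 30 min, then 50 min reaction, room temperature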
PAFAH1B2 FP inh = PAFAH1B2 enzyme inhibitors, primary screen, biochemical, fluorescence polarization, human. recombinant PAFAH1B2, FP-rhodamine activity probe. inhibition, % at 3.39 µM. 340,000 compounds, 1.2% hits. AID 492953, 2010;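 active means inhibition above the mean of all tested compounds plus 3 SD, cut at about 24% in these data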;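 further: 0% = enzyme with DMSO and 100% = wells lacking PAFAH1B2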
pPAFAH FP conf = pPAFAH (PLA2G7) enzyme inhibitors, confirmation, biochemical, fluorescence polarization, human; shares compounds with pPAFAH inh; 2,300 compounds, 72% hits; inhibition, % at 3.39 µM; recombinant pPAFAH, FP-Rh probe fluorescence polarization;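 active means mean inhibition of the triplicate above the hit cutoff set for the earlier primary screen, cut at about 25% in these data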;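 further: 0% = enzyme with DMSO and 100% = wells lacking pPAFAH enzyme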
* marks the source's active call; other numbers are inactive results; nt = no result given; ! = not active in a repeat. Shown are actives, neighbours in structure and some others; about 3.1% of the full set was active somewhere.

SMILES	PAFAH1B3 FP inh	PAFAH2 FP inh	pPAFAH inh	Apaf-1 inh	PAFAH1B2 FP inh	pPAFAH FP conf
CC1(c2nnc(-c3ccc(F)cc3)o2)CC(c2cccnc2)=NO1 (configuration not stated)	15	4	1	-10	5	nt
Cn1cccc1CC(=O)NNC(=S)Nc1ccc(F)cc1	-3	2	18	7	13	nt
CCOc1ncccc1C(=O)Nc1ccc2c(c1)OCO2	6	8	3	-10	6	nt
CCN(CC)S(=O)(=O)c1ccc(N2CCOCC2)c(NC(=O)COc2ccccc2)c1	10	7	9	14	0	nt
C[C@@H]1ON(C)[C@H]2C[C@H]3c4cc(-c5cccc(F)c5)ccc4CCN3C(=O)[C@@H]12	4	5	nt	nt	6	nt
COc1ccccc1/C=c1\sc2nc(-c3ccccc3OC)nn2c1=O	-7	-18	7	1	-4	nt
CCC(CO)Oc1cc(NCc2ccccc2F)c2ncn(C(C)C)c2c1 (configuration not stated)	1	-6	8	14	6	nt
CCCCOc1ccc(Nc2cc(Cl)ccc2C(=O)O)cn1	12	9	57*	13	6	41*
CCOc1ccc(OCCC(=O)OCC(=O)Nc2ccc(N3CCOCC3)cc2)cc1	11	-15	35*	8	-7	23
O=C1[C@H](Cc2ccccc2)NCC=CC[C@H](c2ccco2)N1Cc1ccccc1	1	-3	nt	nt	11	nt
CCOC(=O)c1c(C)[nH]c(C)c1S(=O)(=O)N(C)CC(=O)Nc1ccccc1	4	2	38*	1	1	4
N#C/C(=N\Nc1cccc([N+](=O)[O-])c1)C(=O)c1ccc(Br)cc1	24	35*	60*	4	14	61*
CCNc1cc(O)ccc1C	15	26	75*	9	14	12
C=Cc1c(C)c2cc3[nH]c(cc4nc(cc5nc(cc1[nH]2)C(C)=C5CCC(=O)O)C(CCC(=O)O)=C4C)c(C)c3C=C	40*!	60*!	97*	11	0	51*
Cc1cc(C)c2c(c1)NC(C(=O)O)C1CC=CC21 (configuration not stated)	10	50*	68*	20	19	33*
O=S(=O)(Nc1ccc2c(c1)nc1n2CCN(Cc2ccccc2)C1)c1ccc(F)cc1	3	-3	35*	13	6	12
O=C(CSc1n[nH]c(-c2ccccc2)n1)c1ccc(O)c(O)c1	20	23	42*	-22	7	68*
Cc1ccc(-c2cc(C(F)F)nc(NCc3cccs3)n2)cc1	4	-2	1	3	-5	nt
COc1ccc2sc(N(CCCN(C)C)C(=O)c3ccc(C(=O)c4ccccc4)cc3)nc2c1	2	2	-2	30	3	nt
O=Cc1nc(-c2ccc(Cl)cc2)n2ccccc12	-5	4	71*	2	-2	4
CC(=O)N1c2ccc(S(=O)(=O)N3CCC(C(=O)Nc4cccc(Cl)c4)CC3)cc2CC1C (configuration not stated)	6	-2	39*	16	2	8
C#CCOCCOCCOCCNc1nc(N2CCN(C(=O)CCCCCCCCCCNC(=O)Cn3cc(C[C@@H](C)O)nn3)CC2)nc(N2CCN(C(=O)CCCCCCCCCCNC(=O)[C@H](CCCCN)n3cc(CCCC(=O)O)nn3)CC2)n1	-12	-4	25*	28	-3	nt
CCOC(=O)N1CCC(NC(=O)CC2C(=O)NCCN2Cc2ccccc2F)CC1 (configuration not stated)	9	4	49*	0	2	6
Cc1cc(C(=O)CCl)c(C)n1CCc1ccccc1	nt	nt	54*	10	nt	4
COc1cc(C(=O)NCCNc2nc3ccc(C)cc3cc2C#N)cc(OC)c1OC	-11	-2	6	5	0	nt
SMILES	PAFAH1B3 FP inh	PAFAH2 FP inh	pPAFAH inh	Apaf-1 inh	PAFAH1B2 FP inh	pPAFAH FP conf
CCC1(C)CC(c2csc(N)n2)CCO1 (configuration not stated)	2	-7	1	-2	1	nt
O=C(N/N=C/c1cc(Br)cc([N+](=O)[O-])c1O)c1ccc(NC(=O)c2ccc(F)cc2)cc1	12	13	38*	19	8	55*
Cn1ccc2cc(NC(=O)Nc3cccnc3)ccc21	20	-16	37*	34	5	7
CC(=O)Nc1ccc(Cc2nc3c([nH]2)c(=O)n(C)c(=O)n3C)cc1	nt	nt	0	-2	nt	nt
CCCC1Nc2ccc(C(=O)O)cc2C2C=CCC12 (configuration not stated)	32*	44*	46*	nt	18	31*
O=C(Cc1c(F)c(F)c(F)c(F)c1F)Nc1nc(-c2ccccc2)cs1	5	-9	-33	21	-1	nt
CC(=O)c1ccc(S(=O)(=O)N2CCC3(CC2)CC(=O)c2ccccc2O3)cc1	7	6	2	7	-2	nt
CCOc1ccccc1NS(=O)(=O)c1ccc2c(c1)N(C)CCO2	-4	5	-2	-4	0	nt
O=C(O)c1cccc(N/N=C/c2cc(Br)cc(Br)c2O)c1	13	37*	45*	14	19	44*
O=C(CSc1nnc(SCc2ccc(Cl)cc2)s1)N/N=C/c1c[nH]c2ccccc12	4	24	41*	nt	5	35*
O=[N+]([O-])c1ccc(Cl)c(-c2ccc(/C=N/c3c(-c4ccco4)nc4ccccn34)o2)c1	-5	2	11	15	3	nt
COCCNC(=O)C(=O)c1cc(C)n(-c2ccc([N+](=O)[O-])cc2)c1C	1	1	36*	-17	1	28*
COc1ccccc1C(=O)NC(CCSC)C(=O)OCC(=O)N1CCN(S(=O)(=O)c2ccc(C)cc2)CC1 (configuration not stated)	1	-4	nt	nt	9	nt
Nc1ncnc2oc(-c3ccco3)c(-c3ccco3)c12	37*	50*	42*	1	21	9
N#C/C(=C\c1ccc(O)c(O)c1)C(=O)c1ccc(O)c(O)c1	38*	79*	93*	4	54*	85*
CN(CC(=O)Nc1ccc(C(N)=O)cc1)CC(=O)Nc1ccccc1Br	7	-8	59*	-3	-2	4
ClCCn1cnc2c(SCc3ccccc3)ncnc21	6	-3	nt	nt	8	nt
CN(C)C(CNC(=O)c1ccc(NC(=O)CC#N)cc1)c1ccccc1 (configuration not stated)	2	-11	2	-1	1	nt
Cn1c(O)c(/C=N/NC(=O)c2cc3ccccc3cc2O)c2ccccc21	37*	13	62*	26	37*	49*
Cc1cc(C)n2c(SC/C(O)=C(\C#N)c3nc4ccccc4[nH]3)nnc2n1	4	9	35*	15	5	24
